Shown are actives, neighbours in structure and some others; about 3.5% of the full set was active somewhere.
Env fusion inh: blocks HIV Env-driven cell-cell fusion; HeLa-JRFL Env/CEM21 cell fusion, luciferase; inhibition, % at 12.3 µM; actives 1.1% (n = 360,000);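 active means mean replicate inhibition score of at least 50 and every replicate individually at or above 50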
rRNA inh HTS: inhibits bacterial ribosomal RNA function over humanized ribosomes | actives 1.6% (n = 350,000) | AID 720706 | E. coli WT GFP vs humanized-ribosome RFP mutants, fluorescence, 24 h; hits give low values; DMSO median 0, no signal -100 | GFP signal change (wild-type ribosome), % (test concentration not listed);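 active means significant combined selectivity score with lowered wild-type GFP, culture density cut under 30%, mutant RFP and density less affected; inactive means any of these conditions unmet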
FN deposit inh: fibronectin deposition inhibition | AH1F fibroblasts, Alexa488-fibronectin deposition fluorescence, overnight | inhibition, % at 12.6 µM | actives 0.086% (n = 350,000) | AID 743247;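 active means mean inhibition across replicates of 30% or more, regardless of how many single replicates reach that level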
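test system = AH1F fibroblasts assembling fluorescent fibronectin matrix | quantity = 10000 AH1F cells per well | buffer or medium = DMEM plus 2% serum, read in PBS | doses = single dose, pinned | incubation = 1 h cell attachment, overnight exposure to compound and label | detection = fluorescence at 485 nm excitation, 525 nm emission | read-out basis = inhibition from reduced deposited-fibronectin fluorescence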
PglD inh: PglD (C. jejuni) enzyme inhibition. purified PglD enzyme, DTNB colorimetric CoA detection. inhibition, % at 12.5 µM. actives 0.098% (n = 360,000). AID 602405; in the data active means inhibition above about 16%, passing the limit was not always enough
PGC1a acetyl inh: PGC1a acetylation modulation, inhibitor mode; U2OS PGC1a acetylation, AlphaScreen anti-acetyl-lysine; with virally co-expressed GCN5 acetyltransferase; inhibition, % at 15.6 µM; actives 0.17% (n = 350,000); AID 651687;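 active means every replicate shows inhibition of at least 40%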
DENV2 CPE rescue: protects cells from dengue virus 2 cytopathic effect; DENV2-infected cells, cytopathic effect rescue, plate reader; CPE inhibition, % at 9.99 µM; actives 1.7% (n = 350,000); in the data active means CPE inhibition above about 20%, passing the limit was not always enough; tested in BHK-21 cells
Numbers stand for hits; – = inactive; · = no result shown; [ ] = remark or other dose.

SMILES | Env fusion inh | rRNA inh HTS | FN deposit inh | PglD inh | PGC1a acetyl inh | DENV2 CPE rescue
O=C(Cc1cccnc1)N1CC2(C1)[C@H](c1ccccc1)[C@H](CO)N2C(=O)C1CCCC1 | · | – | – | · | · | –
COc1ccc(-c2cn(CC[C@@H]3CC[C@H](NC(=O)CCN4CCCCC4)[C@@H](CO)O3)nn2)cc1 | – | – | – | – | – | –
COc1ccccc1/C=C(/C(=O)OCC(=O)NCc1ccccc1)c1ccccc1 | – | · | – | – | 92 | ·
COc1ccc2[nH]c3c(c2c1)CCN1C(=O)C(CC(=O)NCCCN(C)C)C[C@H](C(=O)N2CCCCC2)[C@@]31CCc1ccccc1 (stereo partly drawn) | – | – | 37.1 | – | – | –
CC1(C)CC(=O)C2=C(C1)Nc1ccccc1NC2c1cccs1 (stereo not drawn) | – | – | – | · | – | –
Cc1cccc(S(=O)(=O)N2C[C@H]3[C@@H](c4ccccc42)[C@@H](CO)N3C(=O)c2ccccc2)c1 | · | – | – | – | – | 57.2
COc1ccc(OC)c(-c2csc(NC(=O)C3c4ccccc4Oc4ccccc43)n2)c1 | – | · | – | – | · | ·
C[C@@H]1CN([C@@H](C)CO)C(=O)Cc2cc(NC(=O)Nc3ccc(C(F)(F)F)cc3)ccc2O[C@H]1CN(C)C(=O)Nc1ccc(C(F)(F)F)cc1 | – | – | · | – | – | 53
CCc1sc(N2[C@H](C#N)[C@H](c3ccccc3-c3ccccc3)[C@H]2CO)nc1C | · | – | – | · | – | 76.5
CC[C@@]12C(=O)N(c3cccc(Cl)c3)C(=O)N1[C@H](c1ccc(Br)cc1)[C@@H]1C(=O)N(C(C)(C)C)C(=O)[C@@H]12 | 84 | – | – | – | – | –
COCC(=O)NC[C@H]1[C@H](c2ccc(C3=CCCC3)cc2)[C@H](CO)N1C(C)=O | · | – | – | – | – | –
Cc1cccc(NC(=S)NCCSc2ccc(Cl)cc2)c1 | – | -37 | – | – | – | –
Cc1cccc(/C=C/C(=O)c2ccc([N+](=O)[O-])o2)c1 | – | – | 65 | – | · | –
CCN1[C@@H]2Cn3c(ccc(-c4cccnc4)c3=O)[C@H]1[C@@H](C(=O)NCc1ccccc1)[C@@H]2CO | · | – | · | – | – | –
COc1ccc(-c2cc(C(=O)N3CCCC3)no2)cc1OC | – | – | – | – | – | –
C[C@H](CO)N1C[C@H](C)[C@H](CN(C)C(=O)Cc2ccccn2)Oc2ncc(C#CC3CC3)cc2C1=O | – | – | · | – | – | 25
CCOC(=O)c1c(NC(=O)Nc2ccccc2)sc(C)c1C | · | · | · | – | – | ·
Cc1ccc(-c2ccccc2[C@@H]2[C@H](C#N)N(C(=O)Cc3cccnc3)[C@H]2CO)cc1 | · | – | – | · | – | 25.6
CC(=O)N[C@@H]1CC[C@@H](CCNC(=O)C2CCCC2)O[C@H]1CO | – | – | · | – | – | –
COc1ccc(C2=NN(C(=O)CN3CCCCC3)C(c3ccc(C)cc3)C2)cc1 (stereo not drawn) | – | – | – | – | – | –
CCCCCCCNC(=O)c1ccc(N2CCC3(CC2)OCCO3)c([N+](=O)[O-])c1 | – | -26 | – | · | · | –
COc1ccc(NC(=O)N(C)C[C@H]2OCCCC[C@H](C)Oc3ccc(NC(=O)c4ccncc4)cc3C(=O)N([C@@H](C)CO)C[C@@H]2C)cc1 | – | – | – | – | – | 49
C[C@@H]1CN([C@H](C)CO)C(=O)c2cccc(NC(=O)c3cnccn3)c2O[C@H]1CN(C)Cc1ccc(-c2ccccc2)cc1 | · | – | · | – | – | –
CCCNC(=O)N1[C@@H]2CN(C(=O)CC)c3ccccc3[C@@H]2[C@@H]1CO | · | – | · | – | – | ·
CCc1csc(N2[C@H](C#N)[C@H](c3ccc(-c4cccc(F)c4)cc3)[C@@H]2CO)n1 | – | – | – | – | – | –
CCOc1ccccc1C1NC(=O)NC(C)=C1C(=O)OCc1ccccc1 (stereo not drawn) | – | – | – | – | – | –
CN(C)c1cccc(C(=O)Nc2cc(C(F)(F)F)ccc2-n2cnc3ccccc32)c1 | · | – | – | · | · | 25
